Experimental data as given in PubChem BioAssay.
Inconclusive results are not listed.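 How the source made its calls, unless noted: active means RAM network inhibition above 8.4% in each of two replicates, 3 SD over the compound average; inconclusive means above 8.4% inhibition in only one replicate; inactive means 8.4% inhibition or less in each replicate.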

Columns and labels:
[1] = S. cerevisiae growth inhibition in permissive medium (OD615), pilot counter-assay for S. cerevisiae lifespan shortening project, permissive growth control (AID 705;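 active means growth inhibition above 25% in both replicates, a cutoff set 3 SD above the mean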); settings: OD615, 24 h, at 10 µM, hits give high values
Procedure, shortened: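 assay system = Saccharomyces cerevisiae strain carrying genetically modified DeaD replicative-lifespan system | medium = SC raffinose/galactose permissive medium | dosing = 10 µM single dose, 0.25% DMSO | schedule = 24 h compound exposure at 30 °C after 4 h pre-growth | measured by = OD at 615 nm | read-out basis = growth inhibition from lowered OD615 after 24 h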

[2] = S. cerevisiae growth inhibition in restrictive medium, OD615, pilot screen, restrictive growth control, yeast lifespan reduction project (AID 706;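 active means growth inhibition above a set limit, 3 SD over mean compound inhibition, in both replicates, cut at about 43% in these data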;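 further: modified DeaD lifespan yeast strain shifted to restrictive glucose medium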); settings: OD615, 48 h, at 10 µM, hits give high values
Procedure, shortened: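 Buffer or medium: CSMM-D glucose medium. Material: genetically modified Saccharomyces cerevisiae, DeaD replicative lifespan assay strain. Times: 48 h compound exposure at 30 °C. Measured by: optical density at 615 nm.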

[3] = doxorubicin toxicity protection in MRP-1 cells – H69AR cells, CellTiter-Glo, duplicate, MRP-1 activator project, pilot screen (AID 807;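 active means viability increase at or above a cutoff of the median across tested compounds plus 3 SD, cut at about 8.5% in these data, passing the limit was not always enough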;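 further: compound pretreatment 18-22 h then 72 h combined with doxorubicin; 0% = doxorubicin alone and 100% = vehicle without doxorubicin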); settings: H69AR viability with doxorubicin, CellTiter-Glo luminescence; at 10 µM; hits give high values
[4] = viability of HCT116 without oncogenic beta-catenin – human colon tumor cells, pilot screen (AID 823;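 active means cell viability at or below a set limit in both duplicate runs, the limit being the all-compound median minus 4 SD, cut at about 23% in these data, passing the limit was not always enough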;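 further: 0% = wells killed by 20 µM Hyamine and 100% = untreated DMSO cell wells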); settings: HCT116 beta-catenin knockout viability, CellTiter-Glo, 60 h; at 10 µM; hits give low values
[5] = viability of PTEN-null HCT116 cells – cell-based, HCT116 clonal line, CellTiter-Glo, pilot screen (AID 824;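 active means viability at or below 27.92% in each of two runs, the all-compound median minus 4 SD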;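 further: 0% = 20 µM Hyamine control and 100% = vehicle cell control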); settings: HCT116 PTEN-deleted viability, 60 h, at 10 µM, hits give low values
[6] = RAM pathway blockade in budding yeast – dse1pr::URA3 reporter, 5-FOA selection, pilot screen (AID 869;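 active means inhibition over a set limit, the all-compound mean plus 3 SD, in both replicate runs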;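 further: 0% = DMSO wells with no growth and 100% = 10 µM 1-NA-PP1 with full growth; RAM network block rescues cells from 5-FOA so hits raise OD615 growth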); settings: S. cerevisiae dse1pr::URA3 5-FOA growth, OD615, 2 d; at 10 µM; hits give high values; strain carries analog-sensitive mutant Cbk1 kinase
[7] = RAM signaling pathway blockade in yeast – S. cerevisiae, Pdr1DBD-CYC8 efflux-inhibited sensitized strain, primary screen (AID 1298);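 further: 0% = DMSO untreated cells without growth and 100% = 10 µM 1-NA-PP1 full growth; higher means more yeast growth rescued from 5-FOA killing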; settings: S. cerevisiae cbk1-as DSE1-URA3 strain, 5-FOA growth OD615, 2 d; at 50 µM; hits give high values

CCC(=NCCc1ccccc1)C1=C(O)CCC1=O
inactive: growth inhibition [1] 3.04% | growth inhibition [2] -0.44% | viability increase [3] -2.05% | viability [4] 98.3% | viability [5] 98.8% | inhibition [6] 0.325% | RAM network inhibition [7] 2.13%

Cc1nc2sc(C(c3ccco3)N3CCN(c4ccccc4)CC3)c(O)n2n1 (configuration not stated)
inactive: growth inhibition [1] -2.19% | growth inhibition [2] -0.705% | viability increase [3] 3.13% | viability [4] 97.3% | viability [5] 101% | inhibition [6] 1.73% | RAM network inhibition [7] 3%

CCOC(=O)c1c(NC(=O)CN2CCCCC2)sc2c1CCCC2O (configuration not stated)
inactive: growth inhibition [1] -10.4% | growth inhibition [2] -0.48% | viability increase [3] -4.26% | viability [4] 70.3% | viability [5] 65.2% | inhibition [6] -0.195% | RAM network inhibition [7] 4.1%

CCCn1cc(S(=O)(=O)CC(=O)NC2CCCCC2)c2ccccc21
inactive: growth inhibition [1] -1.69% | growth inhibition [2] -0.78% | viability increase [3] -0.07% | viability [4] 93.2% | viability [5] 101% | inhibition [6] 1.39% | RAM network inhibition [7] 2.24%

CCN(CCNC(=O)C1CCCN(S(=O)(=O)c2cnc[nH]2)C1)c1ccccc1 (configuration not stated)
inactive: growth inhibition [1] -0.145% | growth inhibition [2] -6.85% | viability increase [3] -0.77% | viability [4] 106% | viability [5] 101% | inhibition [6] 0.775% | RAM network inhibition [7] 3.46%

COCCOC(=O)C1=C(C)NC(=O)NC1c1c(F)cccc1Cl (configuration not stated)
inactive: growth inhibition [1] -7.95% | growth inhibition [2] -2.18% | viability increase [3] 0% | viability [4] 106% | viability [5] 95.8% | inhibition [6] 0.515% | RAM network inhibition [7] 0.88%

CC(=O)c1cccc(NC(=O)c2cc(C)no2)c1
inactive: growth inhibition [1] -4.53% | growth inhibition [2] -12.4% | viability increase [3] -1.41% | viability [4] 98.9% | viability [5] 92.5% | inhibition [6] 1.26% | RAM network inhibition [7] -1.99%

CC(=O)/C(C(=N)N1CCN(C(c2ccccc2)c2ccccc2)CC1)=C(\C)O
inactive: growth inhibition [1] -2.42% | growth inhibition [2] -7.72% | viability increase [3] -2.93% | viability [4] 102% | viability [5] 91.2% | inhibition [6] -0.395% | RAM network inhibition [7] 2.41%

COc1ccccc1N1CCN(C(=O)c2cc3cc(Br)ccc3oc2=O)CC1
inactive: growth inhibition [1] 2.45% | growth inhibition [2] -11.9% | viability increase [3] -0.94% | viability [4] 110% | viability [5] 94.1% | inhibition [6] 2.47% | RAM network inhibition [7] 1.96%

O=C1CCCCCN1CP(=O)(O)CCc1ccccc1
inactive: growth inhibition [1] -5.01% | growth inhibition [2] -0.455% | viability increase [3] -0.2% | viability [4] 100% | viability [5] 104% | inhibition [6] 1.19% | RAM network inhibition [7] 0.42%

CC(=O)Nc1ccc(NC(=O)c2oc3cc(C)c(C)cc3c2C)cc1
inactive: growth inhibition [1] -7.1% | growth inhibition [2] -17% | viability increase [3] -0.82% | viability [4] 104% | viability [5] 96.4% | inhibition [6] 2.38% | RAM network inhibition [7] 5.95%

O=C(N1CCN(c2ccc(F)cc2)CC1)C12CC3CC(CC(C3)C1)C2
inactive: growth inhibition [1] -15.7% | growth inhibition [2] -5.23% | viability increase [3] -0.18% | viability [4] 84.1% | viability [5] 83.6% | inhibition [6] 0.94% | RAM network inhibition [7] 11.5%

COc1cc2c(cc1OC)C1=C(C#N)CN(CC(=O)O)CN1CC2
inactive: growth inhibition [1] -0.125% | growth inhibition [2] 11.3% | viability increase [3] -4.43% | viability [4] 106% | viability [5] 96% | inhibition [6] 1.7% | RAM network inhibition [7] 1.9%

Cc1cccn2c(=O)c3cc(C(=O)NCCCN4CCOCC4)n(C)c3nc12
inactive: growth inhibition [1] -4.96% | growth inhibition [2] -3.14% | viability increase [3] 0.44% | viability [4] 93.1% | viability [5] 93.1% | inhibition [6] 1.06% | RAM network inhibition [7] 0.37%

COc1ccc(-n2c(Cn3c(=O)sc4ccccc43)nnc2SCC(=O)N2CCCC2)cc1
inactive: growth inhibition [1] -1.82% | growth inhibition [2] 17.8% | viability increase [3] 0.25% | viability [4] 104% | viability [5] 102% | inhibition [6] 1.5% | RAM network inhibition [7] 3.39%

O=C(Nc1ccc2nc(-c3cccnc3)[nH]c2c1)c1ccco1
inactive: growth inhibition [1] -2% | growth inhibition [2] -20.3% | viability increase [3] -2.85% | viability [4] 100% | viability [5] 97.4% | inhibition [6] 0.845% | RAM network inhibition [7] 4.67%

CCc1ccc(C2CC(c3ccccc3)Nc3nc(N)nn32)cc1 (configuration not stated)
inactive: growth inhibition [1] -5.9% | growth inhibition [2] -6.06% | viability increase [3] 0.7% | viability [4] 97.3% | viability [5] 100% | inhibition [6] -0.27% | RAM network inhibition [7] 5.98%

Cc1cc(C)n(CC(O)Cn2c3ccccc3c3ccccc32)c(=O)n1 (configuration not stated)
inactive: growth inhibition [1] -7.41% | growth inhibition [2] -12.9% | viability increase [3] -2.44% | viability [4] 90% | viability [5] 91.5% | inhibition [6] 1.3% | RAM network inhibition [7] 5.3%

Cc1nc(-c2ccc(S(=O)(=O)N3CCCCCC3)cc2)cs1
inactive: growth inhibition [1] 10.7% | growth inhibition [2] 2.95% | viability increase [3] -2.37% | viability [4] 90.8% | viability [5] 89.7% | inhibition [6] 0.075% | RAM network inhibition [7] 1.28%

CCOC(=O)c1[nH]c2ccccc2c1NC(=O)c1ccc2c(c1)OCO2
inactive: growth inhibition [1] -2.92% | growth inhibition [2] -6.88% | viability increase [3] -4.72% | viability [4] 85.6% | viability [5] 85.6% | inhibition [6] 1.8% | RAM network inhibition [7] 2.88%

CC(C)CN(CC(C)C)c1nnc(N)s1
inactive: growth inhibition [1] 3.15% | growth inhibition [2] 2.1% | viability increase [3] 1.25% | viability [4] 103% | viability [5] 99.5% | inhibition [6] 0.56% | RAM network inhibition [7] 1.13%

Cc1cccc(N2CCN(S(C)(=O)=O)CC2)c1C
inactive: growth inhibition [1] -14.5% | growth inhibition [2] -14.1% | viability increase [3] -0.12% | viability [4] 108% | viability [5] 95.3% | inhibition [6] 0.76% | RAM network inhibition [7] 5.4%

Cc1ccccc1CN1CCN(CC(=O)NCc2ccccn2)C1=O
inactive: growth inhibition [1] 4.21% | growth inhibition [2] 10.8% | viability increase [3] 1.17% | viability [4] 106% | viability [5] 108% | inhibition [6] -0.32% | RAM network inhibition [7] 1.55%

CCCC(=O)NCCCc1nc2ccccc2n1CC
inactive: growth inhibition [1] -7.75% | growth inhibition [2] 0.985% | viability increase [3] 0.81% | viability [4] 100% | viability [5] 101% | inhibition [6] -0.16% | RAM network inhibition [7] 0.58%

CCn1c(CCCNC(=O)c2cccs2)nc2ccccc21
inactive: growth inhibition [1] -6.02% | growth inhibition [2] -11.4% | viability increase [3] -2.77% | viability [4] 104% | viability [5] 96.1% | inhibition [6] 2.48% | RAM network inhibition [7] 1.95%

Cc1cc(=O)oc(C)c1C(=O)N1CCc2c([nH]c3ccccc23)C1C(C)C (configuration not stated)
inactive: growth inhibition [1] 3.99% | growth inhibition [2] 3.98% | viability increase [3] -5% | viability [4] 94.9% | viability [5] 89.4% | inhibition [6] 1.1% | RAM network inhibition [7] 4.47%

CC1=CC(C)(C)N(C(=O)CSc2nnc(-c3ccccc3)o2)c2ccc(C)cc21
inactive: growth inhibition [1] -10% | growth inhibition [2] 2.73% | viability increase [3] -5.46% | viability [4] 62% | viability [5] 66.2% | inhibition [6] 0.325% | RAM network inhibition [7] 6.03%

Cc1nccn1-c1c2c(c(C#N)c3nc4ccccc4n13)CCC2
inactive: growth inhibition [1] -8.38% | growth inhibition [2] -2.89% | viability increase [3] -2.34% | viability [4] 97.3% | viability [5] 93.1% | inhibition [6] 2.08% | RAM network inhibition [7] 2.4%

CC1=C(C(=O)OC2CCCCCCC2)C(c2ccc(O)cc2)NC(=O)N1 (configuration not stated)
inactive: growth inhibition [1] -3.17% | growth inhibition [2] 4.04% | viability increase [3] -0.32% | viability [4] 73.8% | viability [5] 72% | inhibition [6] 1.85% | RAM network inhibition [7] 3.65%

CCOC(=O)Cn1c(=O)oc2cc(S(=O)(=O)NC3CCCc4ccccc43)ccc21 (configuration not stated)
inactive: growth inhibition [1] -9.8% | growth inhibition [2] -15.4% | viability increase [3] -0.67% | viability [4] 88.3% | viability [5] 92.2% | inhibition [6] 4.13% | RAM network inhibition [7] 3.75%

CN1C(=O)C(O)(CC(=O)c2cccnc2)c2ccccc21 (configuration not stated)
inactive: growth inhibition [1] -7.06% | growth inhibition [2] -7.81% | viability increase [3] -4.86% | viability [4] 83% | viability [5] 85% | inhibition [6] 2.05% | RAM network inhibition [7] 1.88%

Cc1ccc(N(C(=O)CC2NC(=O)NC2=O)C2(C(=O)NC3CCCC3)CCCCC2)cc1 (configuration not stated)
inactive: growth inhibition [1] -9.96% | growth inhibition [2] -19.7% | viability increase [3] -1.56% | viability [4] 95.2% | viability [5] 93.7% | inhibition [6] -0.23% | RAM network inhibition [7] 3.14%

CCOC(=O)c1[nH]c(C)c(C(=O)NCCN2CCOCC2)c1C
inactive: growth inhibition [1] -3.9% | growth inhibition [2] -8.41% | viability increase [3] -1.39% | viability [4] 103% | viability [5] 97.7% | inhibition [6] 0.85% | RAM network inhibition [7] -0.87%

Cc1ccc(C(=O)CC(C(=O)O)c2cn(CCC#N)c3ccccc23)cc1 (configuration not stated)
inactive: growth inhibition [1] -4% | growth inhibition [2] 3.92% | viability increase [3] -1.96% | viability [4] 98.3% | viability [5] 104% | inhibition [6] 0.735% | RAM network inhibition [7] 3.81%

CCn1c(COc2cccc3cccnc23)nnc1SCC(=O)O
inactive: growth inhibition [1] -4.3% | growth inhibition [2] 8.66% | viability increase [3] -0.53% | viability [4] 95.5% | viability [5] 91.5% | inhibition [6] 2.12% | RAM network inhibition [7] 0.05%

Cc1ccc(S(=O)(=O)CNC(=O)c2ccccc2)cc1
inactive: growth inhibition [1] -4.27% | growth inhibition [2] 3.26% | viability increase [3] 1.64% | viability [4] 97.8% | viability [5] 96.8% | inhibition [6] 1.57% | RAM network inhibition [7] 0.51%
